Data: article PMC10583827 (RSC Medicinal Chemistry, 2023)
Where “and” joins values, the source holds several entries; their conditions need not be identical. Equal entries are not always repeated. Entries after “also recorded” stand apart in the source; their conditions may differ.

Tests used:
Vero cells = test: General/basal cytotoxicity, resazurin assay
[1] = Host macrophage cytotoxicity, resazurin assay; assay type: cell-based; settings: human, PMA-differentiated THP-1 cells (macrophages)
[2] = tested on: L. donovani strain 9515 amastigotes; test: Intramacrophage antileishmanial assay; assay type: cell-based, Leishmania donovani; settings: antimonial-resistant L. donovani; activity retained 72 hours post lysis
[3] = tested on: L. major strain IR173 amastigotes; test: Intramacrophage antileishmanial assay; assay type: cell-based, Leishmania major; settings: activity retained 72 hours post macrophage lysis
Cyclic voltammetry = assay type: physicochemical; settings: acetonitrile; for ipa/ipc, ratio of anodic to cathodic current / ΔEp, wave potential separation (Epa − Epc): scan rate 100 mV s−1; for E1/2, half wave potential (E1/2 = (Epa + Epc)/2) / Epa, anodic wave potential / Epc, cathodic wave potential: scan rate 100 mV s−1, V vs. Ag/AgCl
Method in brief: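 Test compound at 0.5 mM in anhydrous acetonitrile with 0.1 M […] as background electrolyte. Three-electrode cell: glassy carbon working, Pt wire counter, Ag/AgCl reference. Scanned from −1.7 to +1.0 V at 100 mV s−1 with a 20 mV E step, 6 cycles per compound, at 25 °C. Half-wave potentials were taken from the voltammograms.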

[4] = tested on: T. cruzi strain CL trypomastigotes; test: T. cruzi antitrypomastigote assay; assay type: cell-based, Trypanosoma cruzi; settings: >10 = did not qualify at 10 μM screen
[5] = tested on: L. major strain IR173 promastigotes; test: Leishmania antipromastigote assay; assay type: cell-based; settings: read-out: Anti-promastigote activity IC50
[6] = historical data ref 35; cited from earlier work

Row | SMILES | Toxicity to mammalian cells, class in words (Vero cells) | IC50 at 72 h [1] [µM] | Cidal anti-amastigote activity against L. donovani [2] | Cidal anti-amastigote activity against L. major [3] | ipa/ipc, ratio of anodic to cathodic current (Cyclic voltammetry) | ΔEp, wave potential separation (Epa − Epc) (Cyclic voltammetry) [V] | E1/2, half wave potential (E1/2 = (Epa + Epc)/2) (Cyclic voltammetry) [V] | Epa, anodic wave potential (Cyclic voltammetry) [V] | Epc, cathodic wave potential (Cyclic voltammetry) [V] | General cytotoxicity Vero IC50 (Vero cells; Vero cells, 48 h, mean ± SD) | Anti-trypomastigote activity IC50 [4] | IC50 [5] [µM] | E1/2, half wave potential [6]
1 | O=[N+]([O-])c1ccc(/C=N/N=C/c2ccc(Br)cc2)o1 [4a, (1E,2E)-1-(4-Bromobenzylidene)-2-[(5-nitrofuran-2-yl)methylene]hydrazine] | low toxicity; also recorded: non-toxic | > 100 | cidal | cidal | 0.891 | 0.26 | −0.93 | −0.80 | −1.06 |  |  |  | 
2 | O=[N+]([O-])c1ccc(/C=N/N=C/c2ccco2)cc1 [compound 12, (E)-1-(Furan-2-ylmethylene)-2-[(E)-4-nitrobenzylidene]hydrazine] |  |  |  |  |  |  |  |  |  | complete loss | complete loss |  | 
3 | C[C@@H]1[C@H](O)[C@@H](C)/C=C/C=C/C=C/C=C/C=C/C=C/C=C/[C@H](O[C@@H]2O[C@H](C)[C@@H](O)[C@H](N)[C@@H]2O)C[C@@H]2O[C@](O)(C[C@@H](O)C[C@@H](O)[C@H](O)CC[C@@H](O)C[C@@H](O)CC(=O)O[C@H]1C)C[C@H](O)[C@H]2C(=O)O [AmB, amphotericin B] |  |  |  |  |  |  |  |  |  |  |  | 0.03 ± 0.01 | 
4 | CC1CS(=O)(=O)CCN1/N=C/c1ccc([N+](=O)[O-])o1 (stereo not shown) [NTX, Nifurtimox] |  |  |  |  |  |  |  |  |  |  |  |  | −0.88 V and −0.88 ^g V
5 | O=[N+]([O-])c1ccc(/C=N/N=C/c2ccc(Cl)cc2)o1 [3a, (1E,2E)-1-(4-Chlorobenzylidene)-2-[(5-nitrofuran-2-yl)methylene]hydrazine] | low toxicity; also recorded: non-toxic | > 100 |  | cidal | 0.967 | 0.28 | −0.94 | −0.80 | −1.08 |  |  |  | 
6 | O=[N+]([O-])c1ccc(/C=N/N=C/c2ccc(F)cc2)o1 [2a, (1E,2E)-1-(4-Fluorobenzylidene)-2-[(5-nitrofuran-2-yl)methylene]hydrazine] |  |  |  | cidal | 0.990 | 0.28 | −0.92 | −0.78 | −1.06 |  |  |  | 
7 | O=[N+]([O-])c1ccc(/C=N/N=C/c2ccc([N+](=O)[O-])o2)cc1 [9a, (1E,2E)-1-(4-Nitrobenzylidene)-2-[(5-nitrofuran-2-yl)methylene]hydrazine] |  |  | cidal | cidal | 0.963 | 0.22 | −0.95 | −0.84 | −1.06 |  |  |  | 
